RGS4 block – inhibitors of human RGS4 | 310,000 compounds, 0.45% hits | HEK293 M3R/RGS4 inducible, Fluo-4 calcium flux; active compounds read high; triggered by carbachol at its EC20 | B-score at 10 µM | AID 463165;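 active = B-score, a plate-corrected calcium signal, over three deviations above library mean, with baseline fluorescence within five deviations of library mean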;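 note: RGS4 expression induced by doxycycline in cells with stable M3 receptor; B-score is computed from the integrated fluorescence ratio over baseline after carbachol; higher B-score means a larger calcium signal and so more RGS4 inhibition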
Target sequence (P49798 whole entry, looked up): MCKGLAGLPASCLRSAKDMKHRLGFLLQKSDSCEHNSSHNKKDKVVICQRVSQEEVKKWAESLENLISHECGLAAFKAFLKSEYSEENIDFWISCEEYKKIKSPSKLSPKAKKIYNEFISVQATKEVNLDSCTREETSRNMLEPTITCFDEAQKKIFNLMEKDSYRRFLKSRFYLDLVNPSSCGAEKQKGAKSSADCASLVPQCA
MrgX1 ag – human MrgX1 receptor agonism, primary screen. MrgX1-HEK293 cells, Fluo-4 calcium fluorescence, agonist mode; active compounds read high. B-score at 10 µM. AID 588627. 310,000 compounds, 0.44% hits. Q96LB2;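 active = calcium response B-score plate-corrected fluorescence ratio at least 3 library SD, with starting fluorescence B-score inside 5 SD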
Target sequence (Q96LB2 whole entry, looked up): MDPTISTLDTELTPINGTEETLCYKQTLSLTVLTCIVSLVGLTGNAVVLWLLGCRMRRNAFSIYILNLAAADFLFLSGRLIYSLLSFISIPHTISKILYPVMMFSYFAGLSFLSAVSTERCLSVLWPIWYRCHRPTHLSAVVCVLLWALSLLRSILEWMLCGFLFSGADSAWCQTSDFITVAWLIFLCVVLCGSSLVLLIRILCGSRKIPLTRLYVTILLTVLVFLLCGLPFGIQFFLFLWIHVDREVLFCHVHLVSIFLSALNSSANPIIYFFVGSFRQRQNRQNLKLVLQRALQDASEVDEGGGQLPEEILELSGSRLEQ
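times = overnight plating, then 30 min 37 °C plus 30 min room-temperature dye loading | assay system = stable human MrgX1 HEK293 cell line | input = fifteen thousand cells per well | signal = kinetic calcium dye fluorescence, Fluo-4 NW | dosing = compound delivered in addition one of three | read-out = B-scored fluorescence response ratio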
MrgX1 allo act – human MrgX1 positive allosteric modulation, primary screen; MrgX1-HEK293, Fluo-4 calcium flux, FDSS; active compounds read high; B-score at 10 µM; 310,000 compounds, 0.63% hits; AID 588675;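 active = plate-corrected calcium response at least 3 library SD above typical, normal starting fluorescence, not activating the receptor alone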;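 note: compound read alongside a low EC10 to EC30 dose of BAM8-22 agonist; peak minus trough fluorescence over baseline measured at the second addition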
RGS4 act – potentiators or activators of RGS4 | HEK293 M3R/inducible RGS4, carbachol calcium flux Fluo4; active compounds read low | B-score at 10 µM | 310,000 compounds, 0.92% hits | AID 463111;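 active = B-score of the integrated calcium signal more than 4 SD below the library mean, with starting fluorescence not abnormally high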;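 note: negative B-score means reduced calcium response which marks RGS4 activation or potentiation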
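Detection: kinetic calcium fluorescence imaging with Fluo4-AM dye, 2 µM / Material: HEK293 cells with stable M3R and inducible RGS4 / Schedule: recording 10 s baseline at 1 Hz, 100 s post-agonist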
MrgX1 antagonist – antagonists of human MrgX1 receptor; B-score at 10 µM; MRGX1-HEK293 calcium flux, Fluo-4, BAM8-22 antagonism; active compounds read low; 310,000 compounds, 1.3% hits; Q96LB2;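 active = calcium-response B-score plate-corrected more than 3 library SD below zero, starting fluorescence within 5 deviations, no agonist response on first addition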;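 note: peak minus trough fluorescence over baseline after final BAM8-22 challenge near maximal dose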
* marks the source's active call; other numbers are inactive results; i = inactive; . = no result given. Rows were chosen to be rich in hits. Some 3.5% of all compounds tested hit in one or more screens of this group.

SMILES | RGS4 block | MrgX1 ag | MrgX1 allo act | RGS4 act | MrgX1 antagonist
CCOC(=O)CSc1nc2ccc(N)cc2s1 | i | i | i | i | i
Cc1ccc(C#CC[N+]2(CC#Cc3ccc(C)cc3)CCCCC2)cc1 | i | i | i | -7.13* | i
O=C(NC1CCCCNC1=O)c1ccccc1 (configuration not stated) | i | i | i | i | i
CCCN(CCC)C1=N/C(=C\c2ccco2)C(=O)N1c1ccccc1 | i | i | 6.89* | i | i
CCC(C)(C)NC(=O)C(c1ccco1)N(C(=O)Cn1nnc2ccccc21)c1ccc2c(c1)OCO2 (configuration not stated) | i | i | 8.89* | i | i
COC(=O)C1=NNC2C(=O)N(c3ccc(C)cc3)C(=O)C12 (configuration not stated) | i | i | i | i | i
Cc1ccc2oc(C(=O)NC3CCS(=O)(=O)C3)cc(=O)c2c1 (configuration not stated) | i | i | i | i | i
CCN1C(=O)/C(=C\N(C)C)S/C1=N\S(=O)(=O)c1ccccc1 | i | i | 10.4* | i | i
C=CCn1c(C)cc(C(=O)Cn2ncc(Cl)c(Cl)c2=O)c1C | i | i | i | i | i
CC(C)c1ccc(N2C(=O)CSC23C(=O)N2CCCc4cccc3c42)cc1 (configuration not stated) | i | i | i | -7.61* | i
Cc1ccc(/C=C2/Sc3ccccc3N(CC(=O)NCCCOC(C)C)C2=O)cc1 | i | i | i | i | -4.79*
CCOC(=O)c1cccc(S(=O)(=O)N2CCCC2)c1 | i | i | i | i | i
O=C(CCNC(=O)c1ccc(Br)cc1)OCc1ccccc1Cl | i | i | i | i | i
CCOC(=O)c1cnc2c(C)cccc2c1Nc1cccc(C(=O)O)c1 | i | i | i | i | i
CCOC(=O)c1cc2c(=O)n3cccc(C)c3nc2n(Cc2ccco2)c1=NC(=O)c1ccccc1 | i | i | i | -7.2* | i
N#C/C(=C\c1cccs1)C(=O)Nc1nccs1 | i | 43.9* | i | i | i
CCCCN(CCCC)CCCN1CC(=O)N2[C@@H](Cc3c([nH]c4ccccc34)C2(C)C)C1=O | i | i | i | -8.44* | i
Cc1c(C(=O)NCc2ccccn2)oc2ccccc12 | i | i | i | i | i
Cc1ccc(S(=O)(=O)C2CS(=O)(=O)CC2O)cc1 (configuration not stated) | i | i | i | i | i
CCCCCCCCCCn1c2c(c(=N)c3c1CCC3)CCC2 | i | i | i | -8.74* | -6.17*
O=C(NN1C(=O)C2C(c3ccccc3)C=CC(c3ccccc3)C2C1=O)c1ccncc1 (configuration not stated) | i | 27.8* | i | i | i
N#C/C(=C/c1ccc(N2CCCCC2)cc1)c1cccc(F)c1 | i | i | i | i | i
[S-]c1nnc(-c2ccc(Br)cc2)n1-c1ccccc1.[Zn+2] | i | i | i | i | i
CC(C)(C)C1CCc2c(C(=O)NNC(=O)/C=C/C(=O)O)csc2C1 (configuration not stated) | i | i | i | i | -6.39*
NS(=O)(=O)c1ccc(N2CCN(CCOc3ccc(Cl)cc3)CC2)nc1 | i | i | i | i | i
SMILES | RGS4 block | MrgX1 ag | MrgX1 allo act | RGS4 act | MrgX1 antagonist
COc1cccc(/C=C2\SC(=S)N(CCCC(=O)N(CCO)c3ccccc3)C2=O)c1 | i | i | i | i | i
COC(=O)COc1ccc(/C=C2\SC(=O)N(CC(=O)Nc3ccccc3F)C2=O)cc1 | i | i | i | i | i
COc1ccc(OC)c(C(=O)N2CCC(CCC(=O)NC3CC3)CC2)c1 | i | i | i | i | i
C=CCn1c(SCC(=O)NCC2CCCO2)nc2scc(-c3ccccc3)c2c1=O (configuration not stated) | i | i | i | i | -5.15*
COc1ccc2ccccc2c1/C=N/NC(=O)c1nnn(-c2nonc2N)c1C(C)C | i | i | i | -7.06* | i
C=CCN1C(=O)[C@@H]2Cc3c([nH]c4ccccc34)C(c3ccc(O)cc3)N2C1=S (some centres not stated) | i | i | i | i | -5.31*
CCn1nc(C(=O)Nc2ccccc2N2CCCC2)c2ccccc2c1=O | i | i | 11.7* | -8.73* | i
COc1cc2c(cc1OC)C(COc1ccc([N+](=O)[O-])cc1)N(C(C)=O)CC2 (configuration not stated) | i | i | i | i | i
O=C(c1ccccc1F)N1CCN(c2cccc(C(F)(F)F)c2)CC1 | i | i | i | i | i
CCc1noc(C)c1C(=O)N1CCCC(CCC(=O)NCc2cccc(OC)c2)C1 (configuration not stated) | i | i | i | i | -6.47*
O=C(c1c(F)c(F)c(F)c(F)c1F)N1CCN(c2cccc(C(F)(F)F)c2)CC1 | i | i | i | -7.18* | i
C=CC[n+]1c(-c2ccc(Cl)cc2Cl)csc1Nc1ccc(NC(C)=O)cc1 | i | i | i | -6.97* | i
CCOC(=O)COc1ccc(/C=C2/C(=O)NN(c3ccc(F)cc3)C2=O)cc1OC | i | 46.3* | i | i | i
C=CCNC(=O)c1ccc(C2SCC(=O)N2Cc2ccccc2)cc1 (configuration not stated) | i | i | i | i | i
Cc1cc(OCC(=O)NNC(=S)NC(=O)c2cccs2)ccc1Cl | i | i | 8.41* | -7.8* | i
Cc1ccc(S(=O)(=O)CCC(=O)NCCc2ccc(Cl)cc2)cc1 | i | i | i | i | i
COc1ccc(-c2c[n+](CC(=O)OC3CC(C)CCC3C(C)C)c3n2CCC3)cc1 (configuration not stated) | i | i | i | -6.97* | -4.85*
O=c1ccc2cc3c4c(c2o1)CCCN4CCC3 | i | i | i | -7.37* | i
COc1ccc2c(c1)N(C)/C(=C/c1cccc[n+]1C)S2 | i | i | i | -9.42* | -5.76*
COc1ccc(C(=O)N/C(=C/c2ccco2)C(=O)N2CCCCCC2)cc1 | i | i | i | i | i
COc1ccc(CCNc2oc(Cc3cccc4ccccc34)nc2C#N)cc1OC | i | i | i | i | i
CC(=O)Nc1ccc(SCC(=O)OCC(=O)NC(=O)NCc2ccco2)cc1 | i | i | i | i | i
CSc1nc(N)nc(-c2cccs2)c1C#N | i | i | i | i | i
